Screening results (PubChem BioAssay)
This is a sample that favours compounds with a hit; in the whole collection about 5.5% have one here.
PostGolgi yeast = growth inhibition of a yeast mutant, post-Golgi transport screen | post-Golgi transport phenotypic cell assay | inhibition, % at 10 µM | 0.9% of 98,000 active;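 further: yeast cells grown in 1536-well plates; yeast grown about 18 h at 30C before absorbance read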
tolC growth inh = blocks growth of E. coli BW25113 tolC mutant; OD615; growth inhibition, % at 10 µM (by protocol); 2.2% of 65,000 active;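 active means growth inhibition at or above a cutoff equal to the mean over every tested compound plus 3 SD, cut at about 60% in these data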;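 further: growth measured after 20 h incubation at 37 °C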
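System: E. coli ΔtolC::kan strain BW25113; Buffer or medium: LB broth supplemented with 50 µg/mL kanamycin; Compound: 10 µM final, single dose; Incubation: bacterial growth with compound for 20 h at 37 °C; Signal: A615 absorbance measurement; Evaluation: growth inhibition in percent.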
PostGolgi ctrl = growth of the yeast control strain, post-Golgi counter-screen; efflux-deficient yeast background strain, growth absorbance A615, 16 h; inhibition, % at 10 µM; 5% of 98,000 active
HePTP inh = human HePTP phosphatase inhibition | P35236 | recombinant HePTP phosphatase activity, OD absorbance | inhibition, % at 20 µM | 0.64% of 110,000 active | AID 521; in the data active means inhibition above about 50%;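 further: plate controls were vehicle for no effect and reference inhibitor for full effect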
Target sequence (P35236 whole entry, looked up): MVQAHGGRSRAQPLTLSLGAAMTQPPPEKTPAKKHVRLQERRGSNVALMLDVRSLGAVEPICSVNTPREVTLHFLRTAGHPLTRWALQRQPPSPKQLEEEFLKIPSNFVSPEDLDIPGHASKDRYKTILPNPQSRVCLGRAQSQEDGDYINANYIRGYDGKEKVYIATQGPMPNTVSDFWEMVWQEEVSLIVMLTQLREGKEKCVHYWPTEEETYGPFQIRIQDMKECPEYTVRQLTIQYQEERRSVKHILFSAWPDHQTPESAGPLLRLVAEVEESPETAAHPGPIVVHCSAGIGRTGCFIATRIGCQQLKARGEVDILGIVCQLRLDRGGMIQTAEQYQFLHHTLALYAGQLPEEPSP
PLAP act = human PLAP activation. P05187. purified PLAP enzyme, luminescent substrate read-out; stronger effect = higher value. activation fold at 20 µM. 1.2% of 96,000 active; in the data active means activation fold above about 2
Ecoli WT expand = blocks growth of wild type E. coli BW25113. OD600 absorbance. growth inhibition, % at 100 µM. 0.15% of 98,000 active;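 active means growth inhibition above about 50% at one test dose, limit read from the data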;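 further: growth measured after 20 h incubation at 37 °C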
* marks the source's active call; other numbers are inactive results; · = no result given; ! = not confirmed by another sample. Unless noted, no stated cut-off is given here; in the data, active means inhibition above about 30%; inactive means the rest.

SMILES	PostGolgi yeast	tolC growth inh	PostGolgi ctrl	HePTP inh	PLAP act	Ecoli WT expand
COC(=O)c1cc(C)sc1NC(=O)c1sc2cc(Cl)ccc2c1Cl	·	·	·	-4	·	·
Cc1nc(-c2ccccc2)sc1-c1nc(-c2cccnc2)ncc1S(=O)(=O)c1ccccc1	2	·	32*	·	1.2	-19
COc1ccc(S(=O)(=O)N2CCN(Cc3ccccc3)CC2)cc1	2	22	3	-3	1	8
COc1cc(=O)[nH]c(SCc2c(F)c(F)c(F)c(F)c2F)n1	11	16	53*	-6	0.8	13
CCOc1ccc(C(=O)Nc2ccc(NC(=O)c3ccco3)c(OC)c2)cc1[N+](=O)[O-]	·	·	·	104*	·	·
CCn1c(COc2ccc(Cl)cc2)nnc1SCc1ccc(C#N)cc1	-10	50	34*	-7	1.4	-12
CCC(=O)NNC(=O)COc1ccc(Cl)cc1	·	·	·	-6	·	·
COc1cccc(NC(=O)c2ccccc2-c2nc(-c3ccc(F)cc3)no2)c1	25	24	56*	2	1.1	-9
Cc1nn(C)cc1C1C2=C(CC(C)(C)CC2=O)N(c2ccccc2)C2=C1C(=O)CC(C)(C)C2	3	·	2	·	2*	-1
Cc1ccc(-c2nnc3sc(-c4ccncc4)nn23)cc1	5	4	16	13	0.9	6
O=C(Cn1ncc2c1-c1ccccc1OC2)Nc1nc2ccccc2s1	-10	58	47*	-7	1.2	11
O=C(Nc1ccc(F)cc1)Nc1cccc(NC(=O)Nc2ccc(F)cc2)c1	·	·	·	-4	·	·
CCN(CC)c1ccc(Nc2nc(-c3c(C)nc4ccccn34)cs2)cc1	·	·	·	8	·	·
Cc1n[nH]c(C)c1S(=O)(=O)N1CCCC(C(=O)N2CCN(c3ccc(Cl)cc3)CC2)C1 (stereo unspecified)	17	33	44*	11	1.9	-1
O=[N+]([O-])c1cccc(-c2nc(-c3ccccc3)c(-c3cccs3)[nH]2)c1	-3	·	7	-1	0.9	-22
Cn1c(=O)c2c(nc(CN3CCN(Cc4ccccc4)CC3)n2Cc2ccc(Cl)cc2)n(C)c1=O	-17	4	7	3	1.5	5
CCC(Sc1nnnn1-c1ccccc1)C(=O)Nc1nc2ccccc2s1 (stereo unspecified)	9	74*	44*	-5	·	-38
Cc1cc(I)c2c(c1)C1C=CCC1C(C(=O)O)N2 (stereo unspecified)	·	·	·	102*	·	·
CCc1ccc2oc(-c3cc(N)cc(C)c3O)nc2c1	-4	21	22	1	1	-3
O=c1oc2cc([N+](=O)[O-])ccc2nc1/C=C(\O)c1cccs1	·	·	·	76*	·	·
CC(=O)c1ccc(NC(=O)c2ccc(Cl)c([N+](=O)[O-])c2)cc1	·	·	·	2	·	·
Cc1ccc(/C(O)=C2\C(=O)C(=O)N(CCCC(=O)O)C2c2ccc(Br)cc2)cc1 (stereo unspecified)	·	·	·	-13	·	·
Cn1c(Sc2ccc(Cl)cc2)c(C=O)c2ccccc21	8	·	37*	·	0.7	-3
CCc1c(C)nc(Nc2nc(C)c3ccccc3n2)[nH]c1=O	·	·	·	0	·	·
COc1ccc(OC)c(NC(=O)CN(c2cccc([N+](=O)[O-])c2)S(=O)(=O)c2ccccc2)c1	·	·	·	-3	·	·
SMILES	PostGolgi yeast	tolC growth inh	PostGolgi ctrl	HePTP inh	PLAP act	Ecoli WT expand
COC(=O)C1=C(C)N(C)C(C)=C(C(=O)OC)C1c1ccsc1	15	12	14	105*!	1.1	2
CS(=O)(=O)c1nc(-c2ccccc2)cc(-c2ccccc2)c1C#N	2	·	54*	·	0.9	-8
O=C(CSc1nc2ccccc2o1)N1CCN(C(=O)c2ccco2)CC1	-5	22	9	1	1.2	4
Cc1cccc(Nc2nc(-c3ccccn3)cs2)n1	25	98*	13	-2	0.8	37
CCOC(=O)c1cccc(C(=O)OCC)n1	-4	-20	6	3	1.1	7
Nc1nnc(SCC(=O)n2c3ccccc3c3ccccc32)s1	·	·	·	-13	·	·
CC1(C)CC(Cc2ccccc2)(C(CO)CNCc2ccc(O)cc2)CCO1 (stereo unspecified)	·	·	·	11	·	·
Cc1cc(N2CCCCC2)nc(NCc2ccccc2)n1	4	·	0	·	1.2	42
O=C(NCc1ccco1)c1ccc(C#Cc2ccccc2)cc1	·	·	·	-4	·	·
O=C(/C=C/c1cccc([N+](=O)[O-])c1)Nc1ccc(-c2nc3ncccc3o2)cc1	·	·	·	-2	·	·
Cc1cc(=O)[nH]c(-n2[nH]c3c(c2=O)CCCC3)n1	5	·	-1	·	2.6*	1
COc1ccc(-c2nn3c(C4CCCCC4)nnc3s2)cc1OC	6	13	24	-3	1.6	9
Cn1c(=O)c2nc(NCc3ccccc3)cnc2n(C)c1=O	35*	-13	-1	-2	1	4
COc1cccc(OCc2nc3ccccc3c(=O)n2N)c1	-22	13	31*	-4	0.8	0
COc1ccc(/C=C/C(=O)c2c(C)nc3ccc(Cl)cc3c2-c2ccccc2)cc1OC	·	·	·	4	·	·
COc1ccc(NC(=O)N2CCC(c3nc(-c4cccs4)no3)CC2)cc1	15	20	-4	3	1.3	8
CCc1nc2oc3ccccc3c(=O)c2c(=O)n1CCOC	0	-29	19	-5	0.9	-8
CN(Cc1ccccc1)S(=O)(=O)c1ccc(NS(C)(=O)=O)cc1	9	29	12	2	1	1
O=Nc1c2nc3ccccc3n(O)c-2c2ccccc12	7	87*	23	-1	0.9	2
Cc1c(NC(=O)Nc2ccc(Cl)c(Cl)c2)c(=O)n(-c2ccccc2)n1C	-1	100*	12	4	1	13
Cc1cc(C)c(C#N)c(SCC(=O)OC2CCCCC2)n1	-3	73*	17	5	1	-9
CCOc1cccc(NC(=O)C2CC(=O)N(C)C(=Nc3cccc(F)c3)S2)c1 (stereo unspecified)	-2	88*	16	9	0.9	-2
Cc1ccc2[nH]c3c(N4CCN(Cc5ccccc5)CC4)ncnc3c2c1	10	1	11	4	2*	5
COc1ccc(C2CC(=O)C3=C(C2)Nc2ccccc2NC3c2cccc(Cl)c2Cl)cc1OC (stereo unspecified)	·	·	·	-8	·	·
COc1cc(NC(=O)c2cnn3c(C)cc(C)nc23)c(OC)cc1Cl	0	20	41*	3	1.2	-5
SMILES	PostGolgi yeast	tolC growth inh	PostGolgi ctrl	HePTP inh	PLAP act	Ecoli WT expand
Cc1[nH]nc(-c2ccc(OCc3cnn(-c4ccccc4)c3)cc2O)c1Oc1ccccc1F	1	·	42*	·	1	-8
C=CCc1ccc(OCC(O)CN2CCCCC2)c(OC)c1 (stereo unspecified)	12	-6	-4	-5	0.8	-6
CC1CN(C(=O)Nc2ccc3snnc3c2)c2ccccc21 (stereo unspecified)	-1	17	30*	7	0.9	12
CCCCN(CC)CCNC(=O)C1c2cc(OC)c(OC)cc2C(=O)N2CCc3ccccc3C12 (stereo unspecified)	2	-19	3	2	2*	1
CNc1nc(Nc2ccc(C(C)=O)cc2)nc(OC(C(F)(F)F)C(F)(F)F)n1	7	67*	30*	2	1.1	-3
Cc1cccc(NC(=O)CN(c2ccc(Br)cc2)S(C)(=O)=O)c1	·	·	·	3	·	·
